Hits are enriched below; roughly 2.1% of the tested compounds scored in any of these assays.
CCR6 antag = CCR6 receptor antagonists, primary screen, cell-based, CHO-K1, luminescence, beta-arrestin, uHTS. AID 493098, 2011. inhibition, % at 20 µM. CHO-K1 CCR6 PathHunter beta-arrestin, CCL20-stimulated. C-C chemokine receptor type 6 (Homo sapiens), P51684. 340,000 compounds, 0.49% hits;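 active = compounds whose inhibition of the agonist-driven luminescence signal at 20 µM reaches about 50%, limit read from the data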;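 note: cells stimulated with CCL20 at 14 nM final; plate controls were DMSO with CCL20 for no effect and DMSO without agonist for full effect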
APJ agonist = agonists of human apelin receptor APJ, primary screen, CHO-K1 cells, PathHunter beta-arrestin, luminescence; activation, % at 20 µM; 330,000 compounds, 0.11% hits; 0% DMSO wells, 100% apelin; P35414;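 active = activation more than six SD over the plate average, tested at 20 µM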;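 note: 0% = DMSO alone and 100% = apelin-13 at 10 nM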
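Assay system: CHO-K1 APJ beta-arrestin complementation cell line / Compound: single test compound dose, 20 µM final, 1% DMSO / Times: overnight seeding, 90 min compound at 25 °C, 1 h detection / Technique: beta-gal luminescence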
EBI2 block = EBI2 receptor antagonists, beta-arrestin recruitment, primary screen, cell-based, luminescence, 7a,25-OHC stimulation, uHTS | G-protein coupled receptor 183 (Homo sapiens), P32249 | 7a,25-OHC stimulated | inhibition, % at 5 µM | 360,000 compounds, 0.81% hits | AID 651636, 2012; in the data active = inhibition above about 38%;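 note: enzyme fragment complementation signal reports receptor beta-arrestin coupling in cells; 0% = agonist plus DMSO wells and 100% = wells without agonist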
Target sequence (P32249 whole entry, looked up, the tested form may be a part): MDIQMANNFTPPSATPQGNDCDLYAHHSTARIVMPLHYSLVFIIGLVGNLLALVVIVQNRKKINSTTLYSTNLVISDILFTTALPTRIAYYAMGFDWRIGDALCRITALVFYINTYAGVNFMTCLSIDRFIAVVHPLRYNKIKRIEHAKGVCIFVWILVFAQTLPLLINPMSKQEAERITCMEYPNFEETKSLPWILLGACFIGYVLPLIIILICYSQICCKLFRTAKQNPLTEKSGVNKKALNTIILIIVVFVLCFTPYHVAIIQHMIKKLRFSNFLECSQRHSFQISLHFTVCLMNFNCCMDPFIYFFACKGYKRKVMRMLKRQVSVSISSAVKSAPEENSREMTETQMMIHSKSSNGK
m5-HT2A agonist = mouse Htr2a agonists via beta-arrestin recruitment, primary screen, cell-based, luminescence; 5-hydroxytryptamine receptor 2A (Mus musculus), P35363; CHO-K1 mHTR2A beta-arrestin complementation; percent of 30 µM serotonin response; activation, % at 7.6 µM; 360,000 compounds, 0.66% hits;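 active = activation above a run cutoff, the mean activation of all tested compounds plus 3 SD, cut at about 14% in these data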;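 note: 0% = plate median of compound wells and 100% = 30 µM serotonin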
CXCR6 block = CXCR6 receptor inhibitors, primary screen, cell-based, beta-arrestin, luminescence, CHO-K1 PathHunter, 1536-well; C-X-C chemokine receptor type 6 (Homo sapiens), O00574; inhibition, % at 20 µM; 360,000 compounds, 0.36% hits; AID 602244, 2012; in the data active = inhibition above about 34%, passing the limit was not always enough;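 note: antagonist mode with CXCL16 agonist at 10 nM final; 0% = 10 nM CXCL16 with DMSO and 100% = unstimulated wells without agonist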
APJ antag = antagonists of human apelin receptor APJ, primary screen, CHO-K1 cells, beta-arrestin complementation, luminescence. P35414. inhibition, % at 20 µM. 330,000 compounds, 0.32% hits;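 active = inhibition above about 40% at 20 µM, limit read from the data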;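 note: cells challenged with 10 nM apelin-13 agonist together with compound; plate controls were apelin-13 plus DMSO wells for no effect and DMSO wells lacking apelin-13 for full effect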
APJ antag conf = APJ antagonists blocking beta-arrestin recruitment, confirmation, cell-based, luminescence, single concentration, uHTS hits. inhibition, % at 20 µM. antagonist mode. 950 compounds, 66% hits. shares compounds with APJ antag; in the data active = inhibition above about 50%
Active calls of the source: *; x = no result shown.

SMILES	CCR6 antag	APJ agonist	EBI2 block	m5-HT2A agonist	CXCR6 block	APJ antag	APJ antag conf
CN(Cc1ccccc1)C(=S)NC(=O)c1cccs1	22	7	-21	-3	9	41*	33
CCOC(=O)c1c(C)[nH]c(C)c1C(=O)Cn1nnc(-c2ccccc2C)n1	6	7	18	-8	-2	46*	18
C#CCN(C[C@@H]1[C@@H](OC(=O)NCCCCCC)[C@@H](OC(=O)NCCCCCC)Cn2c(=O)ccc(=O)n21)S(=O)(=O)c1ccc(C)cc1	x	x	38	9	0	x	x
O=C(NC(=S)Nc1cccc(NC(=S)NC(=O)c2ccccc2)c1)c1ccccc1	39	x	-1	-6	21	x	x
Cc1ccc(NC(=S)NCC2CCCO2)cc1 (stereo unspecified)	11	-2	-12	1	-1	45*	20
CN(C)/C=N/c1ncc(C(=O)c2ccc(Cl)cc2Cl)s1	-12	-3	4	-3	-5	11	x
O=C(O)c1ccc(Cl)c(NCc2ccncc2)c1	1	-4	0	-3	-6	22	x
COc1ccccc1Oc1cc(-n2nc(C)cc2C)ncn1	-3	-1	3	0	0	54*	9
CCOC(=O)c1ccc(S(=O)(=O)NNC(=O)c2cccc(N(C)C)c2)cc1	5	0	-8	0	-1	50*	19
CCOC(=O)c1ccc(NC(=O)Nc2ccon2)cc1	-12	-2	-14	-1	-1	-16	x
CC1=NN(c2ccccc2)C(=O)/C1=C/c1cccc(C)c1	11	-2	-9	-2	6	14	x
COc1ccc(S(=O)(=O)N2CCC(=O)N2)cc1	20	-15	1	2	13	46*	50
O=C(N/N=C\c1ccc([N+](=O)[O-])o1)c1cncc(Br)c1	18	3	7	-4	-11	42*	22
Nc1ccc(-c2nc3ccccc3o2)cc1	-7	0	4	1	-9	4	x
Cc1cc(C(=O)N2CCc3c([nH]c4ccccc34)C2c2cccc(Cl)c2)nn1C (stereo unspecified)	2	-2	3	-4	0	7	x
Cc1cc([N+](=O)[O-])ccc1NC(=S)NC(=O)C(c1ccccc1)c1ccccc1	53*	-11	19	-1	35	42*	52*
O=C(N/N=C/c1cc(Br)cc([N+](=O)[O-])c1O)c1ccc(NC(=O)c2ccc(F)cc2)cc1	69*	-9	18	6	28	49*	86*
Cc1ccc(C(C)C)c(OCc2ccc(C(=O)N/N=C/c3ccc(O)cc3O)cc2)c1	0	x	-3	1	7	x	x
Cc1ccc(C(=O)COC(=O)CNS(=O)(=O)c2ccccc2)cc1[N+](=O)[O-]	80*	-16	9	-5	18	48*	86*
CCC(C(=O)O)N1C(=O)/C(=C/C(C)=C/c2ccccc2)SC1=S (stereo unspecified)	10	-4	8	-3	-1	-10	x
COc1cc(/C=C2/SC(=S)N(C)C2=O)ccc1OC(=O)c1ccco1	49	-5	0	-1	28	46*	48
NC(=O)COc1ccccc1C1=NO[C@@](CC(=O)O)(C(=O)Nc2ccc3c(c2)OCCO3)C1	3	-1	6	7	-6	6	x
CCC[C@H]1CC(=O)C=C(c2ccsc2)ON1C(=O)OC(C)(C)C	5	x	5	-5	5	x	x
O=C(NCc1ccco1)C(c1ccncc1)N(C(=O)Cc1cccs1)c1ccccc1 (stereo unspecified)	14	-1	-6	-4	-1	8	x
Fc1ccccc1C1CCN(Cc2nc(CC3CC3)no2)C1 (stereo unspecified)	13	-2	-9	-8	0	5	x
SMILES	CCR6 antag	APJ agonist	EBI2 block	m5-HT2A agonist	CXCR6 block	APJ antag	APJ antag conf
COc1cccc(NC(=O)CSc2nnc(-c3cc(C)[nH]n3)n2N)c1	5	-2	10	2	-9	42*	1
CC(C)(C)OC(=O)N1CCC[C@H]1c1nnc(SCC(=O)Nc2ccc(Br)cc2)o1	47	-9	16	-16	36*	55*	72*
COc1ccc(C2SCC(=O)N2c2nc3ccccc3s2)cc1 (stereo unspecified)	6	-5	13	-3	-2	44*	38
Cc1ccc(S(=O)(=O)N2CCCC2=O)c(C)c1N(C)S(C)(=O)=O	-8	-3	-12	2	12	-1	x
NC(=O)COc1ccc(=O)n(-c2ccccc2)n1	6	-5	-6	6	7	0	x
Cc1cc(NC(=O)c2c(F)cccc2Cl)n(-c2nc3ccccc3[nH]2)n1	61*	-1	14	-5	-14	55*	27
FC(F)(F)c1cccc(Sc2nc(-c3ccccc3)nnc2C(F)(F)F)c1	46	-5	16	7	46*	43*	91*
CCOc1ccc(NC(=O)C2CCC(CNc3c(N4CCCCC4)c(=O)c3=O)CC2)cc1 (stereo unspecified)	-1	-2	-4	-1	6	47*	19
COc1ccc(NC(=O)/C(Cl)=C(/Cl)S(=O)Cc2ccc(Cl)cc2)cn1 (stereo unspecified)	100*	-5	71*	-10	100*	83*	105*
COc1cccc(OCc2cc(C(=O)NCC3CCCCC3)no2)c1	11	8	0	-6	13	-3	x
Cc1nn(Cc2c(Cl)cccc2Cl)c(C)c1NC(=O)c1cc(C(C)C)on1	6	-1	-7	9	-9	-6	x
CC[N+](CC)(CC#Cc1ccccc1)CC(=O)c1ccc(Cl)cc1	69*	-4	0	-2	23	77*	22
CCCN1Cc2cccc(C(=O)NC(C)c3cccs3)c2C1=O (stereo unspecified)	-1	1	-7	-1	-6	-8	x
O=S(=O)(O)c1cccc(N=Nc2c(O)ccc3ccccc23)c1	43	-5	0	-3	28	49*	58*
Cc1ccc(C(=O)COC(=O)CCC(=O)NC2CCCCC2)cc1[N+](=O)[O-]	27	-10	-1	-2	22	49*	35
CN(C)c1ccc(N=Nc2nc3ccccc3n2C)cc1	75*	-10	28	-9	54*	48*	108*
Oc1ccc(N=Nc2ccc3c(c2)OCCO3)c2cccnc12	51*	-10	10	0	36	52*	71*

Compound activity: PubChem, several laboratories
